DUSP1 inh: inhibitors of human MKP-1 phosphatase; recombinant MKP-1, OMFP hydrolysis fluorescence; inhibition, %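 (compounds tested at a single concentration somewhere between 10 and 100 µM)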; 0.15% of 65,000 active; AID 374;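 active = inhibition above about 50%, limit read from the data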;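 note: 0% = DMSO max control wells and 100% = wells with enzyme stopped by NaOH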
Target sequence (P28562 whole entry, looked up): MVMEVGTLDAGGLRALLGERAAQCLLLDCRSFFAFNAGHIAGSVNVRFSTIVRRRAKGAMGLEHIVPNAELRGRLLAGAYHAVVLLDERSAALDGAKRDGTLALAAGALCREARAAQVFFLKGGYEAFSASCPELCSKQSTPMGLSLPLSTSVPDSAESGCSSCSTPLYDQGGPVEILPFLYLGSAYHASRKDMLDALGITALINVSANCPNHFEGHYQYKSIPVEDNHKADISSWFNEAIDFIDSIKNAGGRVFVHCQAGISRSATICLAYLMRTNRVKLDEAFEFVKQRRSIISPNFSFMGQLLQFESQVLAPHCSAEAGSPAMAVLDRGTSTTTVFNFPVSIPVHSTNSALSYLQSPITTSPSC
tolC growth inh: E. coli tolC mutant growth inhibition; growth inhibition, % at 10 µM (by protocol); E. coli BW25113 tolC mutant growth, OD615; 2.2% of 65,000 active;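 active = growth inhibition at or above a cutoff equal to the mean over every tested compound plus 3 SD, cut at about 60% in these data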;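 note: growth measured after 20 h incubation at 37 °C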
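test system = E. coli BW25113 ΔtolC::kan bacteria | medium = LB with kanamycin 50 µg/mL | signal = OD at 615 nm | schedule = 37 °C, 20 h exposure | evaluation = % inhibition of E. coli growth | compound dosing = one dose of 10 µM final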
Cdc25B block: inhibitors of human Cdc25B phosphatase. inhibition, %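 (compounds tested at 10 µM final in the well)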. 0.1% of 65,000 active. recombinant Cdc25B, OMFP fluorescence Ex485/Em525. P30305. AID 368; in the data active = inhibition above about 50%
MMP-13 inhibitor: inhibitors of human MMP13; MMP-13 fTHP FRET cleavage, Mca fluorescence; inhibition, % at 4 µM; 0.07% of 65,000 active; AID 570;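 active = inhibition above the mean of compound-free control plate wells plus 3 SD, cut at about 14% in these data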;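 note: 0% = DMSO wells and 100% = wells with reference MMP-13 inhibitor after basal subtraction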
E coli WT exp: growth inhibitors of E. coli BW25113 wild type | OD600 absorbance | growth inhibition, % at 100 µM | 0.15% of 98,000 active | AID 710;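 active = growth inhibition above about 50% at one test dose, limit read from the data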;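 note: growth measured after 20 h incubation at 37 °C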
HePTP inh: human HePTP phosphatase inhibition; recombinant HePTP phosphatase activity, OD absorbance; inhibition, % at 20 µM; 0.64% of 110,000 active; AID 521; in the data active = inhibition above about 50%;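 note: plate controls were vehicle for no effect and reference inhibitor for full effect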
Active calls of the source: *; . = no result given. This excerpt belongs to a sample that is enriched for hits.

SMILES	DUSP1 inh	tolC growth inh	Cdc25B block	MMP-13 inhibitor	E coli WT exp	HePTP inh
COc1cc(/C=C2\C(=O)N(c3cccc(C(=O)O)c3)N=C2C)c([N+](=O)[O-])cc1OC	.	.	.	.	.	75*
CCn1c(C(=O)N2CCC(Cc3ccccc3)CC2)cc2sccc21	-1	80*	-2	4	1	-1
Cc1cccc(-n2c(C)cc(/C=C3/NC(=O)NC3=O)c2C)c1	.	.	.	.	.	-15
Cc1ccccc1C(=O)Nc1nnc(-c2ccc(F)cc2)o1	-4	59	5	0	38	-4
c1ccc(-c2nc(N3CCN(c4ccccc4)CC3)nc(-n3ccnc3)n2)cc1	-1	17	12	9	-17	16
CCOC(=O)Cc1ccc(NS(=O)(=O)c2ccc(SC)cc2)cc1	-4	70*	-23	2	2	16
c1ccc(CCc2nc(-c3cccnc3)no2)cc1	-7	-5	-3	-4	9	9
O=C1/C(=C/C=C/c2ccccc2)SC(=S)N1C1CCS(=O)(=O)C1 (centres undefined)	.	.	.	.	.	-2
CCOc1ccc(NC(=O)CC2S/C(=N\N=C(/C)c3cccc(NC(C)=O)c3)NC2=O)cc1 (centres undefined)	.	.	.	.	.	-6
CC(=O)Nc1nnc(-c2ccccc2)o1	.	.	.	.	.	-4
O=C(CN1C(=O)/C(=C/c2ccccc2Cl)SC1=S)Nc1ccc(C(=O)O)cc1	.	.	.	.	.	96*
O=C(O)C1Nc2c(Cl)cc(Cl)cc2C2C=CCC12 (centres undefined)	.	.	.	.	.	103*
COC(=O)c1cc(NC(C)=O)c(C)c(NC(C)=O)c1[N+](=O)[O-]	.	.	.	.	.	-2
CCC(C)NC(=O)Nc1cccc(Cl)c1 (centres undefined)	.	.	.	.	.	3
O=C(NNS(=O)(=O)c1ccc2ccccc2c1)c1cccc(Cl)c1	.	.	.	.	.	2
C=CCOc1c(Cl)cc(/C=C2/C(=O)NN(c3cccc(Br)c3)C2=O)cc1OC	.	.	.	.	.	3
COc1cccc(-c2cc(C(=O)N3CCN(C(c4ccccc4)c4ccccc4)CC3)no2)c1	11	-4	-12	3	-14	6
COCCCN1C(=O)c2[nH]nc(-c3ccccc3O)c2C1c1cccc(Cl)c1 (centres undefined)	5	52	10	-3	-2	-7
Cc1cccc(-c2cc(NC(=O)COc3ccccc3)n[nH]2)c1	.	.	.	.	.	4
Cc1c(-c2ccc(F)cc2)[n+](=O)c2c(n1[O-])CCC2	.	.	.	.	.	104*
Cc1ccc(C)c(C(=O)CSc2n[nH]c(-c3ccncc3)n2)c1	6	99*	-3	1	4	6
Cc1cccc(NC(=O)c2cnccn2)c1C	.	.	.	.	.	1
Cc1nc(N2CCN(Cc3ccccc3)CC2)nc2c1C(=O)CC(c1ccco1)C2 (centres undefined)	6	79*	-7	2	-8	5
CCOC(=O)c1ccc(NC(=O)C2CC(=O)N(c3ccc(Br)cc3)C2)cc1 (centres undefined)	.	.	.	.	.	4
CC(C)n1c(=S)[nH]c2ccccc2c1=O	.	.	.	.	-2	.
SMILES	DUSP1 inh	tolC growth inh	Cdc25B block	MMP-13 inhibitor	E coli WT exp	HePTP inh
N#Cc1nc(COc2ccccc2)oc1N1CCCCC1	-4	12	-8	-3	-2	-4
COc1cccc(-c2cc(C(F)(F)F)nc(N3CCOCC3)n2)c1	5	68*	-18	0	-2	6
Cc1nnc(NC(=O)c2ccc(S(=O)(=O)N(C)Cc3ccccc3)cc2)o1	-6	74*	6	4	-1	7
COc1cccc(NC(=O)COc2ccc3ccccc3c2)c1	.	.	.	.	.	5
CCOC(=O)Nc1ccc2c(c1)N(C(=O)N1CCN(C)CC1)c1ccccc1S2	2	65*	8	1	5	4
COc1ccc(C)cc1NC(=O)c1cc(-c2cccs2)nc2ccccc12	.	.	.	.	.	6
O=C1OCC(CO)(CO)N=C1NNc1ccc(Cl)c(Cl)c1	.	.	.	.	88*	.
O=C1OC(c2ccc(Br)cc2)=N/C1=C/c1ccc(Cl)cc1Cl	.	.	.	.	.	0
CC1(C)CC(=O)c2c(oc3c(Br)cc(NS(=O)(=O)c4ccccc4)cc23)C1	.	.	.	.	.	5
O=S(=O)(/N=C(/Nc1cccc(O)c1)c1ccccc1)c1ccc(Cl)cc1	.	.	.	.	.	-20
O=C(CSc1nc2ccc(N3C(=O)c4ccccc4C3=O)cc2s1)NCCOc1ccc(Cl)cc1	.	.	.	.	.	1
Cc1ccc(C(=O)NC(NC(=S)Nc2ccccc2)C(Cl)(Cl)Cl)cc1 (centres undefined)	.	.	.	.	.	4
COc1ccc(-c2cnc(SCC(=O)Nc3ccc4c(c3)OCO4)n2Cc2ccco2)cc1	3	66*	-12	0	-19	-3
CC1CC(N(C(=O)c2ccco2)c2ccccc2)c2ccccc2N1 (centres undefined)	0	68*	-18	6	1	4
Cc1ccc2c(c1)C(=Cc1nc3ccccc3c(=O)n1-c1ccccc1[N+](=O)[O-])C(=O)N2	.	.	.	.	.	104*
COc1ccc(-c2nc(-c3cccs3)c(-c3cccs3)[nH]2)cc1O	7	97*	4	-52	-5	8
COc1nsnc1NS(=O)(=O)c1ccc(NC(=S)NC(=O)c2sc3cc(F)ccc3c2Cl)cc1	.	.	.	.	.	102*
C=CCNc1ncnc2c1[nH]c1ccccc12	-6	57	-3	-33	77*	-4
O=C(c1cc2nc(-c3ccco3)cc(C(F)(F)F)n2n1)N1CCN(c2ccccn2)CC1	18	22	7	-3	-3	10
CCN(CC)c1ccc(/C=C2/C(=O)NN(c3ccc(I)cc3)C2=O)c(O)c1	.	.	.	.	.	14
CCn1c(SCC(=O)C(C)(C)C)nnc1-c1ccccn1	7	2	-10	16*	4	4
COC(=O)c1sc(N2C(=O)C(O)=C(C(=O)c3ccc(C)o3)C2c2ccc(F)cc2)nc1C (centres undefined)	35	65*	4	-4	-8	3
COc1ccc(-c2nc3ccccc3c(C(=O)Nc3ccc(C)cc3)c2C)cc1	.	.	.	.	.	104*
COc1ccc(NC(=O)c2c(C)c(-c3ccc(C)cc3)nc3ccccc23)c(OC)c1	.	.	.	.	.	-4
CCN(Cc1ccccc1)S(=O)(=O)c1ccc(NC(C)=O)cc1	.	.	.	.	.	-2
SMILES	DUSP1 inh	tolC growth inh	Cdc25B block	MMP-13 inhibitor	E coli WT exp	HePTP inh
Cc1ccc(S(=O)(=O)Cn2nnnc2CN2CCOCC2)cc1	-30	-24	4	-22	0	4
Cc1c(NC(=O)c2cn3c4c(c(N5CCN(C)CC5)c(F)cc4c2=O)OCN3C)c(=O)n(-c2ccccc2)n1C	.	.	.	.	.	12
CC1=CCC(COC(=O)Nc2ccccc2)CC1 (centres undefined)	21	98*	5	5	14	8
O=c1n(Cc2ccccc2)c2cc(Cl)cnc2n1Cc1ccccc1	-6	89*	2	-12	0	10
O=C(CSc1ncnc2c1oc1ccccc12)N1CCCc2ccccc21	14	63*	2	-1	-30	-2
Cc1sc(NN=C2CCCC2)nc1-c1ccccc1	.	.	.	.	.	2
O=C(NC1CCCCCCC1)c1ccccc1O	2	83*	3	-24	12	-2
CCOC(=O)c1ccc(NS(=O)(=O)c2ccc(SC)cc2)cc1	21	70*	-6	4	2	12
c1ccc(-c2ccccc2-c2nc(-c3cccnc3)no2)cc1	7	98*	-4	5	4	5
O=C(CSc1ccc(C(F)(F)F)cc1[N+](=O)[O-])Nc1ccccc1	.	.	.	.	-10	105*
COc1ccc(S(=O)(=O)NCc2cccs2)cc1	.	.	.	.	13	.
